Laboratory results: ChEMBL document CHEMBL3259790, “In Vitro Membrane Permeation Studies and in Vivo Antinociception of Glycosylated Dmt(1)-DALDA Analogues” (ACS Med Chem Lett, 2014)
Where a SMILES comes first, the peptide text is derived from it. [ ]: non-standard residue; d: D form. The star is where a group is joined. X1 = OC[C@H]1O[C@@H](n2cc(C*)nn2)[C@H](O)[C@@H](O)[C@H]1O; Dmt = Cc1cc(O)cc(C)c1C[C@H](N)C(=O)O

What was measured:
Mus musculus [1] = assay: Antinociceptive activity in iv dosed C57Bl6 mouse assessed as tail flick latency after 5 to 180 mins by tail-flick assay; type: functional
How it was run: (§1)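 Intravenous dosing in C57Bl6 mice (23–25 g), with antinociception monitored up to 180 min by hot plate (supraspinal) or tail-flick (spinal) and expressed as %MPE. ED50 in mg/kg came from standard nonlinear regression of the log dose–response curve.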

Mus musculus [2] = assay: Antinociceptive activity in C57Bl6 mouse assessed as maximum possible effect at 0.5 mg/kg, iv after 180 mins by hot plate test; type: functional
How it was run: (§2)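 C57Bl6 mice (23–25 g body weight) received a single intravenous dose of 0.5 mg/kg. Supraspinal antinociception was measured by hot plate and expressed as %MPE. Readings were followed over time up to 180 min after dosing to give the time course and the time of peak effect.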

Mus musculus [3] = assay: Antinociceptive activity in C57Bl6 mouse assessed as time of peak effect of tail flick latency at 0.5 mg/kg, iv by tail-flick assay; type: functional
How it was run: (§3)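 C57Bl6 mice (23–25 g) were dosed intravenously at 0.5 mg/kg. Spinal antinociception was measured by tail-flick latency and expressed as %MPE. The response was tracked over time up to 180 min post-dose to find the time of peak effect.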

Mus musculus [4] = assay: Antinociceptive activity in C57Bl6 mouse at 0.5 mg/kg, iv by hot plate test; type: functional, organism-based; design: dose 0.5 mg/kg; conditions: TDE = time-dependent effect; how it was run: as §2
[5] = target: Delta-type opioid receptor (Rattus norvegicus, UniProt P33533); assay: Displacement of [3H]DSLET from delta opioid receptor in rat brain membranes; type: cell membranes, Membrane
How it was run: (§4)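 Binding used rat brain membrane preparations, with MOR labelled by [3H]DAMGO and DOR by [3H]DSLET and read as displacement. Functional MOR activity was measured in isolated guinea pig ileum and DOR activity in isolated mouse vas deferens. Values are means of 3–4 experiments.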

Mu-type opioid receptor [6] = target: Mu-type opioid receptor (Rattus norvegicus, UniProt P33535); assay: Displacement of [3H]DAMGO from mu opioid receptor in rat brain membranes; type: cell membranes, Membrane; how it was run: as §4
Plasma = assay: Drug degradation in human plasma up to 20 hrs; type: ADME, cell-free
Mus musculus [7] = assay: Antinociceptive activity in C57Bl6 mouse assessed as time of peak effect at 0.5 mg/kg, iv by hot plate test; type: functional; how it was run: as §2
Mus musculus [8] = assay: Antinociceptive activity in iv dosed C57Bl6 mouse after 5 to 180 mins by hot plate test; type: functional; how it was run: as §1
Mus musculus [9] = assay: Antinociceptive activity in C57Bl6 mouse assessed as tail flick latency at 0.5 mg/kg, iv by tail-flick assay; type: functional, organism-based; design: dose 0.5 mg/kg; conditions: TDE = time-dependent effect; how it was run: as §3
[10] = target: Delta-type opioid receptor (Mus musculus, UniProt P32300); assay: Agonist activity at delta opioid receptor in mouse vas deferens; how it was run: as §4
Mu-type opioid receptor [11] = target: Mu-type opioid receptor (Cavia porcellus, UniProt P97266); assay: Agonist activity at mu opioid receptor in guinea pig ileum; type: tissue-based; how it was run: as §4
Mus musculus [12] = assay: Antinociceptive activity in C57Bl6 mouse assessed as maximum possible effect of tail flick latency at 0.5 mg/kg, iv after 180 mins by tail-flick assay; type: functional; how it was run: as §3
[13] = Half life in rat brain homogenates; type: ADME, tissue-based; conditions: brain homogenate
[14] = Half life in human plasma; type: ADME, cell-free

Mu-type opioid receptor (Cavia porcellus, UniProt P97266), sequence (P97266 whole entry): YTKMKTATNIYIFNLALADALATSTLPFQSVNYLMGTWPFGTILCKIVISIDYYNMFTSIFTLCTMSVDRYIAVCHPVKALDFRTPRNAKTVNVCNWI
Delta-type opioid receptor (Rattus norvegicus, UniProt P33533), sequence (P33533 whole entry): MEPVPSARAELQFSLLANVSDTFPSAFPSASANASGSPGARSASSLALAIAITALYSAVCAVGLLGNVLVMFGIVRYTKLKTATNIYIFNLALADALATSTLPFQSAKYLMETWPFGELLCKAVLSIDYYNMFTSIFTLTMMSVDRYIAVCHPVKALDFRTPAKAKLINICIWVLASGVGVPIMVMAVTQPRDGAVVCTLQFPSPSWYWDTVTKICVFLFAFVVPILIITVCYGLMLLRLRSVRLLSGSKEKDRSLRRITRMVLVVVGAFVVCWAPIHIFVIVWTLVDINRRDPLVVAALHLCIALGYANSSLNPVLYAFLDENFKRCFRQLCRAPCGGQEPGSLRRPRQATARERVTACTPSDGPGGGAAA
Mu-type opioid receptor (Rattus norvegicus, UniProt P33535), sequence (P33535 whole entry): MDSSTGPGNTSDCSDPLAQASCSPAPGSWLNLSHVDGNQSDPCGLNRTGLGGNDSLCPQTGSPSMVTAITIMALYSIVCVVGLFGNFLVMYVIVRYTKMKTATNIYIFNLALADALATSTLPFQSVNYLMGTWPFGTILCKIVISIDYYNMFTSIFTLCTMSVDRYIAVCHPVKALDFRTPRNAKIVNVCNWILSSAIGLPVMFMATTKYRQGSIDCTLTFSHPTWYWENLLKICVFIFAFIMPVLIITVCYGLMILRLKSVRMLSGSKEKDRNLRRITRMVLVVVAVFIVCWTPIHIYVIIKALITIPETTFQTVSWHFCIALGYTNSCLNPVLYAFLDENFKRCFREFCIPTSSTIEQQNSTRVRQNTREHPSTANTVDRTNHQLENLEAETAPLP
Delta-type opioid receptor (Mus musculus, UniProt P32300), sequence (P32300 whole entry): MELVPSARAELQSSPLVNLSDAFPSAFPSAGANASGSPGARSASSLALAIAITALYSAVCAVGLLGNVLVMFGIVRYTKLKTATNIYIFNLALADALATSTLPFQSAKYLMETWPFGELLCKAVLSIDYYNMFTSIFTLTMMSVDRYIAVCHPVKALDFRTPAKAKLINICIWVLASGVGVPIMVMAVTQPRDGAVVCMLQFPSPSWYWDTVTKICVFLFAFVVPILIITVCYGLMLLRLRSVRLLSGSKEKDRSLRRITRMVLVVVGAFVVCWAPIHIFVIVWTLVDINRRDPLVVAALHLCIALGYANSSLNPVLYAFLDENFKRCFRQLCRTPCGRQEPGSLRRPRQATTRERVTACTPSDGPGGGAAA

Row | SMILES | Activity (Mus musculus [1]) | ED50 (Mus musculus [1]) | MPE (Mus musculus [2]) | Time (Mus musculus [3]) | Activity (Mus musculus [4]) | Ki [5] | Ki (Mu-type opioid receptor [6]) | Stability (Plasma) | Time (Mus musculus [7]) | Activity (Mus musculus [8]) | ED50 (Mus musculus [8]) | Activity (Mus musculus [9]) | IC50 [10] | IC50 (Mu-type opioid receptor [11]) | MPE (Mus musculus [12]) | half-life [13] | half-life [14]
1 | Cc1cc(O)cc(C)c1C[C@H](N)C(=O)N[C@H](CCCNC(=N)N)C(=O)N[C@@H](Cc1ccccc1)C(=O)N[C@@H](Cc1cn([C@@H]2O[C@H](CO)[C@H](O)[C@H](O)[C@H]2O)nn1)C(N)=O | Dose-dependent effect | 0.27 mg/kg | 40% | 60 min | tde | 15.6 nM | 0.222 nM | Stable | 60 min | Dose-dependent effect | 0.4 mg/kg | tde | 1.98 nM | 0.66 nM | 40% | – | –
2 | Cc1cc(O)cc(C)c1C[C@H](N)C(=O)N[C@H](CCCNC(=N)N)C(=O)N[C@@H](Cc1ccccc1)C(=O)N[C@@H](CCCCN)C(N)=O | Dose-dependent effect | 0.17 mg/kg | 40% | 60 min | tde | – | – | – | – | Dose-dependent effect | 0.25 mg/kg | tde | – | – | 40% | – | –
3 | Cc1cc(O)cc(C)c1C[C@H](N)C(=O)N[C@H](CCCNC(=N)N)C(=O)N[C@@H](Cc1ccccc1)C(=O)N[C@@H](COCc1cn([C@@H]2O[C@H](CO)[C@H](O)[C@H](O)[C@H]2O)nn1)C(N)=O (H-[Dmt][dR]FS(X1)-NH2) | – | – | – | – | – | 6.36 nM | 0.112 nM | – | – | – | – | – | 4.9 nM | 0.35 nM | – | – | –
4 | NCCCC[C@H](NC(=O)[C@H](Cc1ccccc1)NC(=O)[C@@H](CCCN=C(N)N)NC(=O)[C@@H](N)Cc1ccc(O)cc1)C(N)=O | – | – | – | – | – | – | – | – | – | – | – | – | – | 254 nM | – | – | –
5 | Cc1cc(O)cc(C)c1C[C@H](N)C(=O)N[C@H](CCCNC(=N)N)C(=O)N[C@@H](Cc1ccccc1)C(=O)N[C@@H](Cc1cn([C@@H]2O[C@H](CO)[C@@H](O)[C@H](O)[C@H]2O)nn1)C(N)=O | Dose-dependent effect | 0.34 mg/kg | 40% | 60 min | tde | 11.9 nM | 0.203 nM | Stable | – | Dose-dependent effect | 0.31 mg/kg | tde | 2.75 nM | 1.46 nM | 40% | – | –
6 | Cc1cc(O)cc(C)c1C[C@H](N)C(=O)N1CCC[C@H]1C(=O)N[C@@H](Cc1ccccc1)C(=O)N[C@@H](Cc1ccccc1)C(N)=O | – | – | – | – | – | – | – | – | – | – | – | – | – | – | – | 39.5 min | 53 min
7 | N=C(N)NCCC[C@@H](NC(=O)[C@@H](N)Cc1ccc(OCc2cn([C@@H]3O[C@H](CO)[C@H](O)[C@H](O)[C@H]3O)nn2)cc1)C(=O)N[C@@H](Cc1ccccc1)C(=O)N[C@@H](CCCCN)C(N)=O | – | – | – | – | – | > 5000 nM | 38.4 nM | – | – | – | – | – | 1990 nM | 1180 nM | – | – | –
8 | Cc1cc(O)cc(C)c1C[C@H](N)C(=O)N[C@H](CCCNC(=N)N)C(=O)N[C@@H](Cc1ccccc1)C(=O)N[C@@H](Cc1ccc(OCc2cn([C@@H]3O[C@H](CO)[C@H](O)[C@H](O)[C@H]3O)nn2)cc1)C(N)=O (H-[Dmt][dR]FY(X1)-NH2) | – | – | – | – | – | 22.2 nM | 0.286 nM | – | – | – | – | – | 6 nM | 2.3 nM | – | – | –
